How the values were obtained:
[1] = test system: Mus musculus; assay: Toxicity in mouse assessed as tail bleeding time at 200 mg/kg, po after 45 mins; format: organism-based; set-up: dose 200 mg/kg, route oral; details: in vivo, 0.75 h
Method in brief: (§1)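 Male mice (18–22 g) were dosed orally, and bleeding time was recorded before dosing and at each post-dose time. Each mouse was held in a tube with its tail protruding, and a 2 mm tail cut was made. Blood was wiped away with tissue every 30 s until bleeding ceased, and the time was recorded. The comparison group received NS.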

[2] = test system: Mus musculus; assay: Inhibition of xylene-induced ear edema in Kunming mouse at 20 mg/kg, po after 2 hrs relative to control; format: functional
Method in brief: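 Male Kunming mice (groups of 12; n = 11 per table footnote) were dosed orally as a suspension in 0.5% CMC, with CMC vehicle and positive control groups. After 30 min, 0.03 ml xylene went on both surfaces of the right ear, with the left ear as control. Mice were killed 2 h later. 7 mm ear punches were weighed, and edema was taken as right minus left weight. Groups were compared by one-way ANOVA, p < 0.05.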

[3] = test system: Mus musculus; assay: Toxicity in mouse assessed as tail bleeding time at 200 mg/kg, po after 60 mins; format: organism-based; set-up: dose 200 mg/kg, route oral; details: in vivo, 1 h; method in brief: as §1
[4] = test system: Mus musculus; assay: Toxicity in mouse assessed as tail bleeding time at 200 mg/kg, po after 30 mins; format: organism-based; set-up: dose 200 mg/kg, route oral; details: in vivo, 0.5 h; method in brief: as §1
[5] = test system: Mus musculus; assay: Toxicity in mouse assessed as tail bleeding time at 200 mg/kg, po after 90 mins; format: organism-based; set-up: dose 200 mg/kg, route oral; details: in vivo, 1.5 h; method in brief: as §1

Compound | Activity [1] | inhibition in vivo at 20 mg/kg [2] | Activity [3] | Activity [4] | Activity [5]
C[C@@H]1O[C@H](c2ccc([N+](=O)[O-])cc2)OC[C@H]1NC(=O)Cc1ccccc1 | 118.5 s | 55.1% | 117.9 s | 117.8 s | 117.2 s
O=C(Cc1ccccc1)N[C@H]1CCCO[C@@H](c2ccc(Cl)cc2)OC1 | – | 23.7% | – | – | –
O=C(Cc1ccccc1)N[C@H]1CCO[C@@H](c2cccc([N+](=O)[O-])c2)OC1 | – | 21.2% | – | – | –
C[C@@H]1O[C@@H](/C=C/c2ccccc2)OC[C@H]1NC(=O)Cc1ccccc1 | – | 32.1% | – | – | –
C[C@@H]1O[C@@H](c2ccc([N+](=O)[O-])cc2)OC[C@H]1NC(=O)Cc1ccccc1 | 118.5 s | 55.8% | 117.9 s | 117.8 s | 117.2 s
O=C(Cc1ccccc1)N[C@H]1CCCO[C@H](c2ccc(Cl)cc2)OC1 | – | 23.1% | – | – | –
Cc1ccc([C@H]2OC[C@H](NC(=O)Cc3ccccc3)CO2)cc1 | 118.6 s | 35.6% | 118.4 s | 117.2 s | 119.2 s
O=C(N[C@H]1CCO[C@@H](c2ccc([N+](=O)[O-])cc2)OC1)c1ccccc1 | – | 20.2% | – | – | –
O=C(Cc1ccccc1)N[C@H]1CCO[C@@H](c2ccc([N+](=O)[O-])cc2)OC1 | – | 19.6% | – | – | –
O=C(N[C@H]1CO[C@H](c2cccc([N+](=O)[O-])c2)OC1)c1ccccc1 | 118 s | 45.2% | 118.4 s | 118.8 s | 118.7 s
O=C(Cc1ccccc1)N[C@H]1CO[C@H](c2ccc(Cl)cc2)OC1 | 119.2 s | 42% | 119.5 s | 117.9 s | 118.4 s
Cc1ccc([C@@H]2OC[C@@H](NC(=O)c3ccccc3)[C@H](C)O2)cc1 | 118.5 s | 44.9% | 118.9 s | 120.4 s | 117.7 s
O=C(Cc1ccccc1)N[C@H]1CCCO[C@H](c2cccc([N+](=O)[O-])c2)OC1 | – | 19.2% | – | – | –
C[C@@H]1O[C@@H](c2ccccc2)OC[C@H]1NC(=O)c1ccccc1 | – | 43.9% | – | – | –
O=C(Cc1ccccc1)N[C@H]1CCO[C@H](c2cccc([N+](=O)[O-])c2)OC1 | – | 20.1% | – | – | –
O=C(Cc1ccccc1)N[C@H]1CCO[C@H](c2ccc([N+](=O)[O-])cc2)OC1 | – | 18.9% | – | – | –
O=C(Cc1ccccc1)N[C@H]1CCCO[C@@H](c2cccc([N+](=O)[O-])c2)OC1 | – | 19.9% | – | – | –
O=C(Cc1ccccc1)N[C@H]1CO[C@@H](c2ccc(Cl)cc2)OC1 | 119.2 s | 43.6% | 119.5 s | 117.9 s | 118.4 s
O=C(Cc1ccccc1)N[C@H]1CO[C@@H](c2ccccc2)OC1 | 119.3 s | 38.5% | 117.8 s | 118.5 s | 118.9 s
O=C(N[C@H]1CO[C@H](c2ccc([N+](=O)[O-])cc2)OC1)c1ccccc1 | 117.7 s | 48.7% | 118.6 s | 119.5 s | 118.9 s
C[C@@H]1O[C@H](c2cccc([N+](=O)[O-])c2)OC[C@H]1NC(=O)Cc1ccccc1 | 118.7 s | 46.5% | 118.5 s | 120.1 s | 118.6 s
O=C(N[C@H]1CCO[C@H](c2cccc([N+](=O)[O-])c2)OC1)c1ccccc1 | – | 20.8% | – | – | –

Compound | Activity [1] | inhibition in vivo at 20 mg/kg [2] | Activity [3] | Activity [4] | Activity [5]
O=C(Cc1ccccc1)N[C@H]1CO[C@H](c2ccc([N+](=O)[O-])cc2)OC1 | 120.2 s | 44.6% | 117.6 s | 120.7 s | 117.7 s
O=C(Cc1ccccc1)N[C@H]1CCCO[C@H](c2ccc([N+](=O)[O-])cc2)OC1 | – | 19.9% | – | – | –
C[C@@H]1O[C@@H](c2cccc([N+](=O)[O-])c2)OC[C@H]1NC(=O)Cc1ccccc1 | 118.7 s | 47.1% | 118.5 s | 120.1 s | 118.6 s
O=C(N[C@H]1CO[C@@H](c2cccc([N+](=O)[O-])c2)OC1)c1ccccc1 | 118.2 s | 42.9% | 119.1 s | 119.3 s | 120.2 s
O=C(Cc1ccccc1)N[C@H]1CO[C@@H](/C=C/c2ccccc2)OC1 | – | 27.2% | – | – | –
Cc1ccc([C@H]2OC[C@@H](NC(=O)Cc3ccccc3)CO2)cc1 | 118.6 s | 36.5% | 118.4 s | 117.2 s | 119.2 s
O=C(N[C@H]1CO[C@@H](c2ccc([N+](=O)[O-])cc2)OC1)c1ccccc1 | 118.7 s | 44.2% | 120.6 s | 119.4 s | 119.4 s
O=C(N[C@H]1CO[C@H](c2ccc(Cl)cc2)OC1)c1ccccc1 | 118.9 s | 47.4% | 118.7 s | 119 s | 119.6 s
O=C(N[C@H]1CO[C@@H](c2ccc(Cl)cc2)OC1)c1ccccc1 | 118.9 s | 28.5% | 120.9 s | 118 s | 119.4 s
O=C(Cc1ccccc1)N[C@H]1CO[C@H](c2ccccc2)OC1 | 119.3 s | 37.8% | 117.8 s | 118.5 s | 118.9 s
Cc1ccc([C@H]2OC[C@@H](NC(=O)c3ccccc3)[C@H](C)O2)cc1 | 121 s | 46.1% | 119.8 s | 120.9 s | 118.7 s
C[C@@H]1O[C@H](/C=C/c2ccccc2)OC[C@H]1NC(=O)Cc1ccccc1 | – | 33.3% | – | – | –
O=C(Cc1ccccc1)N[C@H]1CCCO[C@@H](c2ccc([N+](=O)[O-])cc2)OC1 | – | 20.8% | – | – | –
O=C(N[C@H]1CCO[C@@H](c2cccc([N+](=O)[O-])c2)OC1)c1ccccc1 | – | 21.8% | – | – | –
O=C(N[C@H]1CCO[C@@H](c2ccc(Cl)cc2)OC1)c1ccccc1 | – | 28.2% | – | – | –
O=C(N[C@H]1CCO[C@H](c2ccc(Cl)cc2)OC1)c1ccccc1 | – | 29.5% | – | – | –
O=C(Cc1ccccc1)N[C@H]1CO[C@H](/C=C/c2ccccc2)OC1 | – | 29.5% | – | – | –
O=C(Cc1ccccc1)N[C@H]1CCO[C@@H](c2ccc(Cl)cc2)OC1 | – | 24.4% | – | – | –
O=C(N[C@H]1CCO[C@H](c2ccc([N+](=O)[O-])cc2)OC1)c1ccccc1 | – | 19.2% | – | – | –
O=C(Cc1ccccc1)N[C@H]1CCO[C@H](c2ccc(Cl)cc2)OC1 | – | 23.7% | – | – | –
C[C@@H]1O[C@H](c2cccc([N+](=O)[O-])c2)OC[C@H]1NC(=O)c1ccccc1 | 118.2 s | – | 119.5 s | 118.9 s | 118.2 s

Source: ChEMBL document CHEMBL1149585, “Toward the development of chemoprevention agents. Part 1: Design, synthesis, and anti-inflammatory activities of a new class of 2,5-disubstituted-dioxacycloalkanes” (Bioorg Med Chem, 2007)
